Data published in ChEMBL document CHEMBL2151002 (J Med Chem, 2012).
Activity calls are given as the source filed them. No cut-off for these calls is given here.

Tests used:
[1] = test system: Radical scavenging activity; test: Antioxidant activity assessed as DPPH radical scavenging activity; type: functional
Method in brief: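 Methanolic compound solutions (20–250 µM) mixed 1:1 with 200 µM methanolic DPPH and shaken at 30 °C for 20 min. Absorbance read at 517 nm. Controls were DPPH plus methanol; methanol alone served as background. % scavenging = (A control − A sample)/A control × 100, giving IC50.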

Rattus norvegicus [2] = species: Rattus norvegicus; test: Selectivity ratio of Ki for rat cloned dopamine D2L receptor to Ki for rat cloned dopamine D3 receptor
D(3) dopamine receptor [3] = molecular target: D(3) dopamine receptor (Rattus norvegicus, UniProt P19020); test: Displacement of [3H]spiroperidol from rat cloned dopamine D3 receptor expressed in HEK293 cells; type: cell-based
D(2) dopamine receptor [4] = molecular target: D(2) dopamine receptor (Rattus norvegicus, UniProt P61169); test: Displacement of [3H]spiroperidol from rat cloned dopamine D2L receptor expressed in HEK293 cells; type: cell-based
D(2) dopamine receptor [5] = molecular target: T1, D(2) dopamine receptor (Homo sapiens, UniProt P14416); test: Agonist activity at human cloned dopamine D2 receptor expressed in CHO cells by [35S]GTPgammaS binding assay; type: functional, cell-based
D(2) dopamine receptor [6] = molecular target: T1, D(2) dopamine receptor; test: Agonist activity at human cloned dopamine D2 receptor expressed in CHO cells by [35S]GTPgammaS binding assay relative to dopamine; type: functional, cell-based
D(3) dopamine receptor [7] = molecular target: D(3) dopamine receptor (Homo sapiens, UniProt P35462); test: Agonist activity at human cloned dopamine D3 receptor expressed in CHO cells by [35S]GTPgammaS binding assay; type: functional, cell-based
Rattus norvegicus [8] = test: Reversal of reserpine-induced akinesia in Sprague-Dawley rat at 10 umol/kg, sc administered 18 hrs post reserpine challenge measured for 6 hrs; type: functional, organism-based
Rattus norvegicus [9] = test: Reversal of reserpine-induced akinesia in Sprague-Dawley rat at 5 umol/kg, sc administered 18 hrs post reserpine challenge measured for 6 hrs; type: functional, organism-based

T1 sequence (P14416 whole entry): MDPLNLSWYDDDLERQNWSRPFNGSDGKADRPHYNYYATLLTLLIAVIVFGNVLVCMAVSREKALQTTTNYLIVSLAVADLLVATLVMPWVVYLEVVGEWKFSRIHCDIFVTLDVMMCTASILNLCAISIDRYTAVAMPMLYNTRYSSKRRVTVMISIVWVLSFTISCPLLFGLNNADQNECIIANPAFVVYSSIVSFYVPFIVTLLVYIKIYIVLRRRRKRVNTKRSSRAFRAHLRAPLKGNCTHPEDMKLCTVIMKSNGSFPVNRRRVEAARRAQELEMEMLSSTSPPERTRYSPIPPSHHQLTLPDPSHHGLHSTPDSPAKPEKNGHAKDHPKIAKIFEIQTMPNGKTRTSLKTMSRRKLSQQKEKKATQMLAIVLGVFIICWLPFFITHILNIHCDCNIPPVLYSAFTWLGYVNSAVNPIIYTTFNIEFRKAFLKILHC
Chain of D(3) dopamine receptor (Rattus norvegicus, UniProt P19020) (P19020 whole entry): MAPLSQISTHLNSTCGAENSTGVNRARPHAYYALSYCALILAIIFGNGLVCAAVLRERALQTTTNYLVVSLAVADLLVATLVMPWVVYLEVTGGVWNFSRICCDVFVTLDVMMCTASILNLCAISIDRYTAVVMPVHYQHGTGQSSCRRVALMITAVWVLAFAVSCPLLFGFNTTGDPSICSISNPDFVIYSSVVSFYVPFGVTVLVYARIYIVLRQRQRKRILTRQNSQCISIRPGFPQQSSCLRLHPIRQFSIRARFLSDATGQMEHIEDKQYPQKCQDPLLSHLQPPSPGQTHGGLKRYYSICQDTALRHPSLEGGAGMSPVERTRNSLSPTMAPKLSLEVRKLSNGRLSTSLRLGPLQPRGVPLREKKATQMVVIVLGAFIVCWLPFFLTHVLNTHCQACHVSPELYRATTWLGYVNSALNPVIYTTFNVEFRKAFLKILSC
Chain of D(3) dopamine receptor (Homo sapiens, UniProt P35462) (P35462 whole entry): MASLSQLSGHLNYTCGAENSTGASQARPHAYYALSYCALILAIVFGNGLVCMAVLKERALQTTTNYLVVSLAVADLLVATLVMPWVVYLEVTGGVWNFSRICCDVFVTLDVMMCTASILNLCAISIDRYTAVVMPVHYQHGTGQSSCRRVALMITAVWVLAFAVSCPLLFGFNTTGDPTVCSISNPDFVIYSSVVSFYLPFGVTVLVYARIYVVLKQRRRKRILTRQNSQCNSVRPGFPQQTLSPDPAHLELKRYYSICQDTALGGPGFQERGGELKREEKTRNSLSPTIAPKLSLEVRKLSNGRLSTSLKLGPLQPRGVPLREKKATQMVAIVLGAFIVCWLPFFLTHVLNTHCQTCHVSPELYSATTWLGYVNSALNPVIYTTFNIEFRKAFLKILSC
Chain of D(2) dopamine receptor (Rattus norvegicus, UniProt P61169) (P61169 whole entry): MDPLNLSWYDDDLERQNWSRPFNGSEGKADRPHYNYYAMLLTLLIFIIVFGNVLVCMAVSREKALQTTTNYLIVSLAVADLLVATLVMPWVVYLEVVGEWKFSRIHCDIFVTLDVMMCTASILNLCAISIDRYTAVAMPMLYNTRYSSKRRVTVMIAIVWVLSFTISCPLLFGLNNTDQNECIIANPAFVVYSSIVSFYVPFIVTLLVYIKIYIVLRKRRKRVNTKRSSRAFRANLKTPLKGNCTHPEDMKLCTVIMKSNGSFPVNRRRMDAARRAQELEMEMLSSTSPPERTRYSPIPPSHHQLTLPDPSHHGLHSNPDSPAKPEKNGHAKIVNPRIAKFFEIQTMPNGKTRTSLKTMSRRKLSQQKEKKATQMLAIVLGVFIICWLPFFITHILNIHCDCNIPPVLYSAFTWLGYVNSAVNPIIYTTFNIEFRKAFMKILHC

Row | SMILES | Ratio Ki (Rattus norvegicus [2]) | Ki (D(3) dopamine receptor [3]) [nM] | Ki (D(2) dopamine receptor [4]) [nM] | other results
1 | O=C1O[C@H]([C@@H](O)CO)C(O)=C1O [ASCORBIC ACID] | – | – | – | Activity [1]: Dose-dependent effect; IC50 [1]: 24900 nM
2 | CCCN(CCN1CCN(C(=O)c2c[nH]c3ccccc23)CC1)[C@H]1CCc2nc(N)sc2C1 | 828 | 1.09 | 902 | EC50 (D(2) dopamine receptor [5]): 86.4 nM; Emax (D(2) dopamine receptor [6]): 91.6%; EC50 (D(3) dopamine receptor [7]): 0.87 nM
3 | CCCN(CCN1CCN(C(=O)c2c[nH]c3ccccc23)CC1)C1CCc2nc(N)sc2C1 (racemic) | 360 | 4.17 | 1500 | Activity [1]: Dose-dependent effect
4 | CCCN(CCCN1CCN(C(=O)c2cc3ccccc3[nH]2)CC1)C1CCc2nc(N)sc2C1 (racemic) | 334 | 2.78 | 928 | –
5 | CCCN(CCN1CCN(C(=O)c2ccc3[nH]ccc3c2)CC1)C1CCc2nc(N)sc2C1 (racemic) | 303 | 4.1 | 1240 | Activity [1]: Dose-dependent effect
6 | CCCN(CCN1CCN(C(=O)c2c[nH]c3ccccc23)CC1)[C@@H]1CCc2nc(N)sc2C1 | 27.3 | 48.2 | 1320 | –
7 | CCCN(CCN1CCN(Cc2ccc3[nH]ccc3c2)CC1)C1CCc2nc(N)sc2C1 (configuration not stated) | 16.4 | 8.07 | 132 | –
8 | CCCN(CCN1CCN(C(=O)c2ccc3[nH]ccc3c2)CC1)[C@H]1CCc2nc(N)sc2C1 | 736 | 1.4 | 1030 | Activity (Rattus norvegicus [8]): inactive; EC50 (D(2) dopamine receptor [5]): 70.7 nM; Emax (D(2) dopamine receptor [6]): 107%; EC50 (D(3) dopamine receptor [7]): 0.56 nM
9 | CCCN(CCN1CCN(c2nccc3ccccc23)CC1)[C@H]1CCc2nc(N)sc2C1 | 121 | – | – | EC50 (D(3) dopamine receptor [7]): 0.82 nM
10 | CCCN(CCN1CCN(C(=O)c2cc3ccccc3[nH]2)CC1)[C@H]1CCc2nc(N)sc2C1 | – | 1.84 | 1070 | Activity (Rattus norvegicus [8]): inactive; Emax (D(2) dopamine receptor [6]): 101%; EC50 (D(3) dopamine receptor [7]): 0.26 nM
11 | CCCN(CCN1CCN(Cc2cc3ccccc3[nH]2)CC1)C1CCc2c(O)cccc2C1 (configuration not stated) | 33.4 | 5.48 | 183 | –
12 | CCCN(CCC)CCc1cccc2c1CC(=O)N2 | – | – | – | Activity (Rattus norvegicus [9]): Active
13 | CCCN(CCN1CCN(C(=O)c2cc3ccccc3[nH]2)CC1)C1CCc2nc(N)sc2C1 (racemic) | – | 4.59 | 852 | Activity [1]: Dose-dependent effect
14 | CCCN(CCN1CCN(C(=O)c2ccc3[nH]ccc3c2)CC1)[C@@H]1CCc2nc(N)sc2C1 | 49.7 | 52.8 | 2630 | –
15 | CCCN(CCN1CCN(c2ccc3[nH]ccc3c2)CC1)C1CCc2c(O)cccc2C1 (configuration not stated) | 7.3 | 10.4 | 76.4 | –
16 | CCCN(CCN1CCN(Cc2ccc3[nH]ccc3c2)CC1)C1CCc2c(O)cccc2C1 (configuration not stated) | 64.5 | 4.17 | 269 | –
17 | CCCN(CCCCN1CCN(C(=O)c2cc3ccccc3[nH]2)CC1)C1CCc2nc(N)sc2C1 (racemic) | – | 1.74 | – | –
18 | CCCN(CCN1CCN(c2ccc3[nH]ccc3c2)CC1)C1CCc2nc(N)sc2C1 (racemic) | 24.3 | 1.92 | 46.7 | Activity [1]: Dose-dependent effect; IC50 [1]: 14500 nM
19 | CCCN(CCN1CCN(C(=O)c2cc3ccccc3[nH]2)CC1)[C@@H]1CCc2nc(N)sc2C1 | – | 54.1 | 2560 | –
20 | CCCN(CCN1CCN(c2ccc3[nH]ccc3c2)CC1)[C@@H]1CCc2nc(N)sc2C1 | 8.46 | 15.9 | 134 | –
21 | CCCN(CCN1CCN(c2ccc(-c3ccccc3)cc2)CC1)[C@H]1CCc2nc(N)sc2C1 | – | – | – | EC50 (D(2) dopamine receptor [5]): 33.1 nM; Emax (D(2) dopamine receptor [6]): 104%; EC50 (D(3) dopamine receptor [7]): 1.51 nM
22 | CCCN(CCN1CCN(C(=O)c2c[nH]c3ccc(O)cc23)CC1)C1CCc2nc(N)sc2C1 (configuration not stated) | 64.2 | 16.8 | 1080 | –
23 | CCCN(CCN1CCN(Cc2c[nH]c3ccccc23)CC1)C1CCc2c(O)cccc2C1 (configuration not stated) | 25.6 | 3.2 | 82.1 | –
24 | CCCN(CCN1CCN(c2ccc3[nH]ccc3c2)CC1)[C@H]1CCc2nc(N)sc2C1 | 17.8 | 2.19 | 39 | Activity (Rattus norvegicus [9]): Active; EC50 (D(2) dopamine receptor [5]): 2.96 nM; Emax (D(2) dopamine receptor [6]): 107%; EC50 (D(3) dopamine receptor [7]): 1.26 nM
